The values that follow come from ChEMBL document CHEMBL4513216, “Probing the Open Global Health Chemical Diversity Library for Multistage-Active Starting Points for Next-Generation Antimalarials” (ACS Infect Dis, 2020).

The data set can be described thus: Toxicity liver stage against HepG2, at 10uM. Type of data set: cell-based. Set-up: test concentration 10 uM, cell line HepG2-A16-CD81EGFP. To be noted: human, HepG2-A16-CD81EGFP cells; read-out: INHIBITION
The method, boiled down: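 Uninfected HepG2-A16-CD81EGFP cells, 3 × 10^3 per well, 1536-well, plated on prespotted compound at 10 μM final, parasite-free screening media added to match infected plates; puromycin 10 μM positive, DMSO 0.5% negative; run in parallel with 48 h PbLuc assay at 37 °C, 5% CO2; viability by CellTiter-Glo luminescence, normalized to controls.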
`O=C(c1ccc(C(F)(F)F)cc1)C1CCCN(C(=O)Cn2cnnn2)C1` (configuration not stated): the cytotoxicity at 10 µM was -5.34%.
Under `O=C(CCNc1ncccn1)Nc1ccc(Cn2cncn2)cc1` stands 2.5%; under `O=C(NCC1CC1)C1CCC2(CCN(C(=O)c3ccoc3)CC2)O1` (configuration not stated), 4.97%.
`COc1ccc(OC)c(NC(=O)N2CCCC2c2ccco2)c1` (configuration not stated): the cytotoxicity at 10 µM was -6.57%.
Under `O=C(c1ccco1)N1CCC2(CCC(=O)N2Cc2cccc(F)c2)CC1` stands 2.84%; under `CC(C)C(=O)N1CCC2(CCCN(CCOc3ccccc3)C2)C1` (configuration not stated), 6.71%; under `CCN(CC)C(=O)CCn1ncc2c(Cl)cccc21`, 12.4%.
Under `CS(=O)(=O)N1CCc2ccc(C(=O)N3CCn4ncnc4C3)cc21` stands -7.79%.
As for `CC1(C(=O)NC2CCCC2)CCCN(c2cnccn2)C1` (configuration not stated), the figure is -5.81%.
Consider `Cc1cc2n(n1)[C@@H](C(F)(F)F)C[C@@H](C1CCN(C(=O)C3CC3)CC1)N2`, for which the cytotoxicity at 10 µM was -41%.
Under `CCn1ccc(C(=O)N2CCCC2(C)c2nc(C)cc(N(C)C)n2)n1` (configuration not stated) stands -7.56%; under `O=c1[nH]c(N2CCOCC2)nc2c1CN(Cc1cccnc1)CC2`, 12.3%.
Under `Cc1cc(C2CCN(C(=O)c3cnn(C)c3)CC2)ccn1` stands -17.8%; under `CN1CCCC(c2cccc(CCC(N)=O)n2)C1` (configuration not stated), 2.9%; under `CN1CCCC[C@@H]2[C@H]1[C@@H](c1ccccc1)CCN2C(=O)c1ccncc1`, -13%.
With `Cc1cc(C)n(Cc2cccc(C(=O)N3CCOCC3(C)C)c2)n1`, the cytotoxicity at 10 µM is -3.51%.
Under `O=C(NCCNC(=O)C1CCN(CC(F)(F)F)CC1)c1ccoc1` stands 5.09%; under `O=C(CCc1cc(Br)cs1)NCCCn1ccnc1`, 1.08%.
Under `COc1ccc(CNCCc2cccc(C(N)=O)c2)cc1O` stands 8.42%; under `CCSCc1ccnc(NC(=O)C2CCCO2)c1` (configuration not stated), 5.39%.
As to `COCCN1CCN(CC(=O)NC2(C#N)CCCC2)CC1C` (configuration not stated), the cytotoxicity at 10 µM is 10.7%.
`CC(C)OCCC(=O)NCC(O)c1c(F)cccc1F` (configuration not stated): the cytotoxicity at 10 µM was -6.51%.
Under `COC(=O)c1ccc(NC(C)c2ccc3c(c2)CC(=O)N3)nn1` (configuration not stated) stands 3.82%.
Under `CN1CCOC(CNC(=O)CCCc2ccccc2)C1` (configuration not stated) stands -0.95%; under `Cc1nc(CN2CCN(c3ccc(SC(C)C)nn3)CC2)cs1`, 5.71%.
As for `CC(C)n1cnnc1CNC(=O)c1cnc2ccccc2n1`, the figure is 7.01%; as for `CCOc1ccc(Cl)c(C(=O)N2CCCC(c3cc(C)[nH]n3)C2)n1` (configuration not stated), 8.83%.
Turning to `COC(=O)c1ccc(N(C(=O)c2cccnc2C)C(C)C)c(C)c1`, the cytotoxicity at 10 µM is -8.58%.
For `c1coc(-c2nc(CN3CCOC(Cn4cccn4)C3)cs2)c1` (configuration not stated), the cytotoxicity at 10 µM is -6.45%.
As for `CC(C)c1cc(C(=O)N2CCOCC2CC(=O)c2ccco2)nn1C` (configuration not stated), the figure is 5.52%; as for `CNC(=O)COc1ccc(CNCc2cc(F)ccc2F)cc1`, 3.53%; as for `Cc1nc(-c2ccsc2)ccc1C(=O)N(C)CC(F)(F)F`, -1.54%.
Turning to `CCc1ncc2c(n1)CN(CCCOc1ccc(C#N)cc1)CC2`, the cytotoxicity at 10 µM was 16.4%.
Under `CC(c1nc(C2CC2)no1)N(C)Cc1ccc(C#N)cc1` (configuration not stated) stands 4.15%.
Under `COc1ccccc1CCNC(=O)CNC1CCc2nc(C)nn2C1` (configuration not stated) stands -12.3%; under `CN(CCC#N)C(=O)CN(C1CC1)C1CCc2ccccc21` (configuration not stated), -4.74%.
Under `CC(C)c1cccc(-n2cc(O)c(C(N)=O)n2)c1` stands -5.93%; under `CCCNC(=O)C1CCN(CC(O)c2ccccc2C(F)(F)F)CC1` (configuration not stated), 3.21%; under `NC(=O)c1ccc(CNC2CCCSC2)cc1` (configuration not stated), -9.44%.
With `O=C(Nc1ccnn1Cc1ccccc1Cl)C1CCS(=O)(=O)C1` (configuration not stated), the cytotoxicity at 10 µM was -3.95%.
Under `CC(C(=O)N1CCc2sccc2C1)N1CCC(S(N)(=O)=O)CC1` (configuration not stated) stands 9.26%; under `Cn1cc(CCCNC(=O)NC2CCN(CC(F)(F)F)C2=O)cn1` (configuration not stated), 6.51%; under `c1cncc(-c2ccnn2CN2CCOCC2)c1`, 3.44%.
Take `CCc1ccc(C(=O)NCc2ccnc(C)n2)cc1`: the cytotoxicity at 10 µM was -4.91%.
As for `CC(C)C(O)CNC(=O)Nc1cnn(C(C)C)c1` (configuration not stated), the figure is 3.57%; as for `CNC(=O)Nc1cc(-c2ccc(Br)cc2)nn1CCO`, -1.35%; as for `O=C(NCCCNC(=O)c1cccc(O)c1)Nc1ccc(F)cc1F`, -11%.
As for `Cn1ccc(C(=O)N2CCC3(CC2)CC(Nc2cnccn2)CO3)n1` (configuration not stated), the figure is 4.35%.
Under `CN(C)CCOCC1CN(CCN(C)C)Cc2ccnn2C1` (configuration not stated) stands 0.656%; under `O=C(c1ccncc1)N1CCN2C[C@H](Oc3cccnc3)C[C@H]2C1`, 2.83%.
On to `COc1cccc(CC(=O)N2CCc3ncnc(NC(C)C)c3CC2)c1`, for which the cytotoxicity at 10 µM came to 6.56%.
Turning to `CNc1nccc(-c2cnc3sc(C)c(C)n3c2=O)n1`, the cytotoxicity at 10 µM is -2.78%.
For the molecule `O=c1c(-c2ccnc(N3CCC[C@H]3CO)n2)cnc2sccn12`, the cytotoxicity at 10 µM was -6.3%.
Under `CCOC(=O)CNc1nc(COC)nc2c1cnn2C` stands 9%.
As for `COCCCN1CC2(CCCN(c3ncnc4[nH]cnc34)C2)CCC1=O` (configuration not stated), the figure is -2.95%; as for `Cc1csc(CN(C)CCOc2ccccc2)n1`, -3.18%; as for `COCCN(Cc1nccs1)C(=O)c1cc(-c2ccc(C)s2)n[nH]1`, -8.84%.
`O=C(c1cc(=O)[nH][nH]1)N1CCCC2(CCC(=O)N(C3CCCC3)C2)C1` (configuration not stated): the cytotoxicity at 10 µM worked out at 0.988%.
As for `Cc1ccc([C@@H]2CN(C(=O)c3cc(C)n[nH]3)C[C@H]2NC(=O)C2CC2)cc1`, the figure is -7.77%; as for `CCC(CO)NC(=O)c1cc(COc2ccc(OC)cc2Cl)[nH]n1` (configuration not stated), 2.2%; as for `O=C(c1ccc(-c2cc[nH]n2)cc1)N1CC[C@H](CO)[C@H](O)C1`, 4.52%.
Under `CCn1ncnc1CN(C/C=C/c1ccccc1)CCOC` stands 4.3%; under `COCC(=O)N1CCCC(COc2ccccc2C)C1` (configuration not stated), 2.06%; under `O=C(c1coc(COc2ccccc2F)n1)N1CCCO1`, 6.29%.
With `CCn1nc(C)c(NC(=O)CN2CCN(C(C)=O)CC2)c1C`, the cytotoxicity at 10 µM was -6.67%.
Under `CN(Cc1ccccc1)C1(C(=O)NC(CO)CO)Cc2ccccc2C1` stands 2.59%; under `COc1cccc(CC2CN(C3CC(C)(C)NC(C)(C)C3)CCO2)c1` (configuration not stated), -91.7%; under `CC(=O)NCC1CCC2(CCN(c3ncc(C)cn3)CC2)O1` (configuration not stated), -3.09%.
Under `CCC(NC(=O)COC)c1ccccc1OCC(=O)N1CCCC1` (configuration not stated) stands -6.39%; under `CCN(Cc1ccc2c(c1)OCCO2)C(=O)c1ccc(C)[nH]c1=O`, -4.6%.
Under `CC1CCCN(C(=O)CNC(=O)c2ccoc2)C1` (configuration not stated) stands -0.775%; under `CN(Cc1ccc(F)cc1)C(=O)CN1CCOC(Cn2cccn2)C1` (configuration not stated), 2.2%; under `CCn1ccnc1CN1CCCN(C(=O)c2cnc(C)cn2)CC1`, -12.3%.
As to `Cc1nc(CN2CCCN(C(=O)c3c(C)oc(C)c3C)CC2)cs1`, the cytotoxicity at 10 µM was -14%.
As for `Cc1nc(C)c(CN2CCOC(CN(C)c3cccnn3)C2)s1` (configuration not stated), the figure is -7.16%; as for `CCOCC(O)CN1CCN(C(=O)c2cccc3[nH]ncc23)CC1` (configuration not stated), -12.8%.
As for `COc1ccc(Cl)cc1C(=O)N(C)Cc1cc(C)on1`, the figure is -22.9%; as for `O=C(CN1CCN(c2ccc3nncn3n2)CC1)NC1CCCCC1`, -12.6%.
As for `Cc1cc(C)n(CC2CCCN2C(=O)CCCc2ccccn2)n1` (configuration not stated), the figure is -0.395%.
Turning to `O=C(Cc1ccc2c(c1)CCO2)N1CCN(c2cnccn2)CC1`, the cytotoxicity at 10 µM was -11.3%.
As for `COc1ccccc1OCCN1CCCC(c2cc(C(N)=O)[nH]n2)C1` (configuration not stated), the figure is 3.71%; as for `COc1ccnc(N2CCN(C(=O)Cc3ccc(C)s3)CC2)n1`, 0.818%.
Turning to `CNC(=O)[C@@H]1CN(C(=O)CCOC)C[C@H]1c1ccnc(N2CCCC2)n1`, the cytotoxicity at 10 µM is -3.43%.
Under `Nc1ccc(-c2cnc(C3CCCN3)cn2)cn1` (configuration not stated) stands 2.19%; under `C[C@@H](NC(=O)c1ccc(Cl)cc1)c1onc(-c2cccnc2)c1C(=O)O`, -1.6%.
Regarding `O=C1CC2(CCCNC2)C(=O)N1Cc1cccc(Cl)c1` (configuration not stated), the cytotoxicity at 10 µM was -1.19%.
Turning to `CCC(C)(N)c1nc(C(C)C)cc(=O)[nH]1` (configuration not stated), the cytotoxicity at 10 µM is 14%.
For the molecule `CC(C)(N)c1nc(C(F)F)cc(=O)[nH]1`, the cytotoxicity at 10 µM came out at 11.9%.
Under `CCN1C(=O)C(c2ccccc2)CC12CCN(Cc1cccnc1)CC2` (configuration not stated) stands 4.65%; under `O=S(=O)(C1CC1)N1CCCn2cnc(COc3cccnc3)c2C1`, 1.4%; under `COCCN1C[C@@H](c2ccccc2)[C@@]2(CCN(CC(=O)N(C)C)C2=O)C1`, 3.11%.
Under `CN(C)CC(=O)N1CCCC2(CCN(c3ccccc3)C2=O)C1` (configuration not stated) stands -1.24%; under `CC(C)N1CCC(N2CCC(C(=O)N(C)C)CC2)CC1`, 4.71%; under `CC(C)(CN)NS(=O)(=O)c1c(F)cccc1F`, -8.89%.
As for `CCc1c(C)[nH]c(C2(N)CCCCC2)nc1=O`, the figure is -3.47%; as for `Cc1nn(C)cc1CN1C[C@H]2CC[C@@H](C1)N(Cc1c(C)noc1C)C2=O`, 5.9%.
For the molecule `COC(=O)Cn1c(=O)[nH]c2cn(-c3ccccc3)c(=O)n21`, the cytotoxicity at 10 µM was 21.6%.
